The list is not random: actives were taken first. Their share in the collection is about 1.4%.
PG9 Ab binder = binders of HIV-1 gp120 antibody PG9, primary screen, biochemical, TR-FRET; TR-FRET gp120-PG9 antibody binding; inhibition, % at 6.7 µM; 0.43% of 360,000 active; AID 624416, 2012; in the data active = inhibition above about 8.5%
NR2E3 ag-1 = NR2E3 agonists in two-hybrid cells, primary screen, cell-based, luminescence, CHO-S, Gal4-NCOR/VP16-NR2E3. Photoreceptor-specific nuclear receptor (Homo sapiens), Q9Y5X4. inhibition of corepressor binding, % at 3.98 µM. luciferase. 0.35% of 360,000 active;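 active = inhibition above the mean of all tested compounds plus 3 SD, cut at about 70% in these data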;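 note: 0% = DMSO with NR2E3 transfected cells and 100% = cells lacking NR2E3 construct; higher means lower luciferase signal from less NR2E3 corepressor binding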
Target sequence (Q9Y5X4 whole entry, looked up, the tested form may be a part): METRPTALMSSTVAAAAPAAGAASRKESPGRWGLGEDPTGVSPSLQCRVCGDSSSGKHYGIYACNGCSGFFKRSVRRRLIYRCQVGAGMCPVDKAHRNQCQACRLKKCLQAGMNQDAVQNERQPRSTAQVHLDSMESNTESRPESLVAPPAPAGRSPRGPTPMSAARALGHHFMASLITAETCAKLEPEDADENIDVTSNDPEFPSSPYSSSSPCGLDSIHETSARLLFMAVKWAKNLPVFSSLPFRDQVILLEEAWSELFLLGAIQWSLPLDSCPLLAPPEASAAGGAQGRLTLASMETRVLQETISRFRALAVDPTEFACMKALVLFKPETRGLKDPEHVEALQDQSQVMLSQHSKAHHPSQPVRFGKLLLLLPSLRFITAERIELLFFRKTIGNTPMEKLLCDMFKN
NR2E3 ag-2 = inhibitors of NR2E3-RetCOR corepressor binding, primary screen, NR2E3 agonist project, biochemical, TR-FRET, GST-NR2E3, biotin-RetCOR; inhibition of corepressor binding, % at 4.78 µM; Photoreceptor-specific nuclear receptor (Homo sapiens), Q9Y5X4; 1536-well; 0.12% of 320,000 active;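 active = percent inhibition above the cutoff of mean plus 3 SD of all tested compounds, set per screening campaign, cut at about 20% in these data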;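 note: 0% = DMSO wells and 100% = biotin wells as full block of FRET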
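System: GST-NR2E3 and biotin-RetCOR proteins; probe or stimulus: 7 nM biotin-RetCOR; doses: compound at 4.8 µM, single dose; schedule: Compound–protein incubation for 5 h at 4 °C; detection: time-resolved FRET; read-out: percent inhibition; controls: biotin wells as high control, 0.6% DMSO wells as low control; format: 1536-well plates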
Rev-erbA mod = modulators of Rev-erb alpha DNA binding, primary screen, biochemical, FITC-DNA, fluorescence polarization, uHTS; Nuclear receptor subfamily 1 group D member 1 (Homo sapiens), P20393; activity, % at 10 µM; Rev-erbα–FITC-DNA binding, 90 min; 0.79% of 370,000 active;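 active = activity above about 14%, limit read from the data; passing the limit was not always enough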;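 note: 0% = DMSO wells with 35 nM protein and 100% = DMSO wells with 750 nM protein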
NR2E3 ag conf = NR2E3 agonist confirmation in cells, cell-based, luminescence, CHO-S two-hybrid; CHO-S mammalian two-hybrid NR2E3-NCOR, luciferase luminescence; inhibition, % at 3.98 µM; 51% of 2,300 active; AID 624378, 2012; shares compounds with NR2E3 ag-1;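 active = average inhibition above a cutoff equal to the mean inhibition of all tested compounds plus one SD, cut at about 70% in these data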;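 note: 0% = DMSO in NR2E3 cells and 100% = DMSO in cells lacking NR2E3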
VP16 counter = GAL4-VP16 reporter modulators, confirmation, counter-screen for NR2E3 agonist project, cell-based, luminescence, CHO-S, high throughput | CHO-S GAL4-VP16 luciferase reporter | 29% of 2,300 active | AID 624379, 2012 | inhibition, % at 3.98 µM | shares compounds with NR2E3 ag-1;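 active = mean inhibition above a cutoff equal to the average over all tested compounds plus one standard deviation, cut at about 70% in these data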;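 note: luciferase from a UAS reporter driven by GAL4-VP16 transactivation; 0% = DMSO with VP16-transfected cells and 100% = DMSO with cells lacking VP16; higher means less reporter light so more repression of VP16 activity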
* hit, by the source's call.

What do the screens show for `CN(CC(=O)Nc1ccc(Cl)c(C(F)(F)F)c1)CC(=O)NC1CCCCC1`?
NR2E3 ag-1: 60.5; NR2E3 ag-2: -0.2; NR2E3 ag conf: 53.2; VP16 counter: 37.1

Results for COc1cc(NC(=O)c2cccc3c(-c4cccnc4)coc23)cc(OC)c1OC ?
PG9 Ab binder: -0.4; NR2E3 ag-1: 50.8; Rev-erbA mod: -1.9; NR2E3 ag conf: 13.2; VP16 counter: 42.1

How did CC(CNc1ccc(Cl)cc1)(CNc1ccc(Cl)cc1)[N+](=O)[O-] do in these assays?
PG9 Ab binder: -0.2; NR2E3 ag-1: -8.8; Rev-erbA mod: -2.8

Results for O=C(Nc1ccc2c(c1)OCCO2)NC1(C(F)(F)F)Oc2ccccc2O1 ?
PG9 Ab binder: 0.2; NR2E3 ag-1: 58.5; NR2E3 ag-2: -1.1; Rev-erbA mod: -5.7; NR2E3 ag conf: 10.1; VP16 counter: -35.2

How did C=CCOC(=O)c1[nH]c2c(c1C)C(=O)CC(c1cc(OC)c(OC)c(OC)c1)C2 (centres undefined) do in these assays?
NR2E3 ag-1: 54.1; NR2E3 ag-2: 0.3; NR2E3 ag conf: 72.9*; VP16 counter: 45.3

How did C=C(C(=O)c1ccccc1)C(NC(C)(C)C)c1ccccc1 (centres undefined) do in these assays?
PG9 Ab binder: 1.2; NR2E3 ag-1: 91.5*; Rev-erbA mod: -0.6; NR2E3 ag conf: 78.4*; VP16 counter: 28.9

How did O=C(C1=C(O)C(=O)N(CCN2CCOCC2)C1c1cccc([N+](=O)[O-])c1)c1cc2ccccc2o1 (centres undefined) do in these assays?
PG9 Ab binder: -1.1; NR2E3 ag-1: 1.0; Rev-erbA mod: -7.0

What do the screens show for `COc1ccc(NC(=O)CNc2ccccc2N2CCCC2=O)cc1S(=O)(=O)N1CCOCC1`?
PG9 Ab binder: 2.7; NR2E3 ag-1: -9.9; NR2E3 ag-2: -3.3; Rev-erbA mod: -7.0

Results for COc1ccc(S(=O)(=O)N(CC(=O)Nc2ccc(S(=O)(=O)N3CCOCC3)cc2)c2ccccc2)cc1 ?
PG9 Ab binder: -2.0; NR2E3 ag-1: 2.5; NR2E3 ag-2: 1.0; Rev-erbA mod: -3.1

What do the screens show for `Cn1cc(-c2coc3c(C(=O)NCc4cccnc4)cccc23)cn1`?
PG9 Ab binder: -2.1; NR2E3 ag-1: -26.2; Rev-erbA mod: -1.9

What do the screens show for `Cc1ccc(S(=O)(=O)N2CCN(c3ncnc4sccc34)CC2)cc1`?
PG9 Ab binder: 0.7; NR2E3 ag-1: 103.4*; NR2E3 ag-2: -0.2; Rev-erbA mod: 0.6; NR2E3 ag conf: 93.8*; VP16 counter: 82.7*

What do the screens show for `COc1ccc(CNC(=O)Cn2nc(-c3ccc4c(c3)OCCO4)ccc2=O)cc1`?
PG9 Ab binder: -2.3; NR2E3 ag-1: 5.6; NR2E3 ag-2: 0.8; Rev-erbA mod: -2.5

What do the screens show for `NS(=O)(=O)c1ccc(CCNc2nn3c(-c4cccc(OC(F)(F)F)c4)cnc3s2)cc1`?
PG9 Ab binder: 1.5; NR2E3 ag-1: 93.7*; Rev-erbA mod: 13.9; NR2E3 ag conf: 89.7*; VP16 counter: 52.9

What do the screens show for `OC[C@@H]1CN(Cc2ccc(-c3ccccc3)cc2)C[C@H](n2cnc3c(Nc4ccccc4)ncnc32)O1`?
PG9 Ab binder: 0.4; NR2E3 ag-1: 50.3; Rev-erbA mod: -3.0; NR2E3 ag conf: 76.5*; VP16 counter: 51.2

Results for NC(=S)NC(=O)/C=C/c1ccccc1 ?
PG9 Ab binder: -5.2; NR2E3 ag-1: 3.2; NR2E3 ag-2: 0.8; Rev-erbA mod: -3.0

How did COc1ccc(N2CCN(C(=O)NC(=O)c3ccccc3)CC2)cc1 do in these assays?
PG9 Ab binder: -1.9; NR2E3 ag-1: 9.2; NR2E3 ag-2: -3.5; Rev-erbA mod: 6.4

What do the screens show for `Cc1ccccc1NC(=O)c1cccc2nc3ccccc3nc12`?
PG9 Ab binder: -1.9; NR2E3 ag-1: 80.3*; NR2E3 ag-2: 0.3; Rev-erbA mod: 0.4; NR2E3 ag conf: 96.4*; VP16 counter: 67.0

What do the screens show for `CN(C)C(=S)N=c1ssc(=S)n1Cc1ccccc1`?
PG9 Ab binder: 0.2; NR2E3 ag-1: 90.4*; Rev-erbA mod: 4.3; NR2E3 ag conf: -24.1; VP16 counter: -56.2

What do the screens show for `Cc1cc(C)cc(NC(=O)c2ccc([N+](=O)[O-])o2)c1`?
PG9 Ab binder: -0.1; NR2E3 ag-1: 83.5*; Rev-erbA mod: 1.7; NR2E3 ag conf: 51.5; VP16 counter: 40.9

What do the screens show for `CC(=O)Nc1ccc(OCc2cccc3ccccc23)cc1`?
PG9 Ab binder: -2.3; NR2E3 ag-1: 48.5; NR2E3 ag-2: 1.0; Rev-erbA mod: 4.2; NR2E3 ag conf: 46.5; VP16 counter: 44.3

Results for Cc1nn(-c2ccccc2Cl)c(Cl)c1/C=N/Nc1nc2ccccc2s1 ?
PG9 Ab binder: -3.2; NR2E3 ag-1: 51.7; NR2E3 ag-2: -4.0; Rev-erbA mod: -4.5; NR2E3 ag conf: 77.4*; VP16 counter: 67.1

How did CC(NC(=O)c1cc(COc2ccc3ncccc3c2)on1)c1ccc(F)cc1 (centres undefined) do in these assays?
PG9 Ab binder: 0.2; NR2E3 ag-1: 85.5*; NR2E3 ag-2: 1.0; Rev-erbA mod: 1.1; NR2E3 ag conf: 96.4*; VP16 counter: 88.0*

What do the screens show for `COc1ccc2oc(C(=O)NCc3cc(OC)c(OC)cc3OC)c(C)c2c1`?
PG9 Ab binder: -2.0; NR2E3 ag-1: 74.7*; NR2E3 ag-2: 2.9; Rev-erbA mod: 4.3; NR2E3 ag conf: 43.5; VP16 counter: 52.8

What do the screens show for `C[C@@H]1CN([C@H](C)CO)S(=O)(=O)c2ccc(C#Cc3ccccc3F)cc2O[C@H]1CN(C)C(=O)c1ccc2c(c1)OCO2`?
PG9 Ab binder: -0.5; NR2E3 ag-1: -16.1; Rev-erbA mod: 4.4

How did c1ccc(-c2nc(NCC3CCCO3)c3ccccc3n2)nc1 (centres undefined) do in these assays?
PG9 Ab binder: -1.1; NR2E3 ag-1: 88.7*; NR2E3 ag-2: -0.2; Rev-erbA mod: 2.4; NR2E3 ag conf: -8.2; VP16 counter: 1.9

What do the screens show for `CCOc1ccc(-c2cccc(NS(=O)(=O)c3cc([N+](=O)[O-])ccc3Cl)c2)nn1`?
PG9 Ab binder: -2.4; NR2E3 ag-1: 53.2; NR2E3 ag-2: -3.1; Rev-erbA mod: -1.7; NR2E3 ag conf: 17.9; VP16 counter: -3.6

What do the screens show for `CCOC(=O)c1c(C)[nH]c(C)c1C(=O)COC(=O)c1cccnc1SC`?
PG9 Ab binder: 0.6; NR2E3 ag-1: 1.6; NR2E3 ag-2: -2.3; Rev-erbA mod: 2.6

From PubChem BioAssay
